Assay results as given in ChEMBL document CHEMBL4732237, “Discovery of 4-alkoxy-2-aryl-6,7-dimethoxyquinolines as a new class of topoisomerase I inhibitors endowed with potent in vitro anticancer activity” (2021).

The compounds below were run on MDA-MB-435 (assay: Growth inhibition of human MDA-MB-435 cells at 10 uM incubated for 48 hrs by sulforhodamine B assay relative to control). Settings: read-out: GI.
Assay type: functional
In short: (§1)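 NCI-60 single-dose screen. Cells were grown in RPMI 1640 with 5% FBS and 2 mM L-glutamine and plated 24 h before drug addition. Compound was added at one concentration in DMSO-derived medium and incubated for 48 h at 37 °C in 5% CO2. Read-out was SRB protein stain at 515 nm. Result is percent growth versus the no-drug control and the time-zero cell count; values below 0 indicate lethality.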
In the case of `COc1cc2nc(-c3ccc(C(F)(F)F)cc3)cc(OCCN3CCOCC3)c2cc1OC`, the inhibition of growth at 10 µM is reported as 13%.

The compounds below were run on SK-MEL-2 (assay: Growth inhibition of human SK-MEL-2 cells at 10 uM incubated for 48 hrs by sulforhodamine B assay relative to control). Settings: read-out: GI.
Assay type: functional
In short: (§2)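 NCI one-dose screen. Cells grown in RPMI 1640 with 5% FBS and 2 mM L-glutamine, plated and incubated 24 h at 37 °C, 5% CO2. DMSO-dissolved drug added, then 48 h further incubation. Adherent cells fixed with cold TCA, suspension cells fixed after settling. Stained with 0.4% SRB, absorbance read at 515 nm. Reported as percent growth relative to no-drug control and time-zero cell number.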
Compound `COc1cc2nc(-c3ccc(C(F)(F)F)cc3)cc(OCCN3CCOCC3)c2cc1OC` has an inhibition of growth at 10 µM of 13%.

The compounds below were run on SK-MEL-28 (assay: Growth inhibition of human SK-MEL-28 cells at 10 uM incubated for 48 hrs by sulforhodamine B assay relative to control). Settings: read-out: GI.
Assay type: functional
In short: as §2
Work on `COc1cc2nc(-c3ccc(C(F)(F)F)cc3)cc(OCCN3CCOCC3)c2cc1OC` yielded an inhibition of growth at 10 µM of 13%.

The compounds below were run on SK-MEL-5 (assay: Growth inhibition of human SK-MEL-5 cells at 10 uM incubated for 48 hrs by sulforhodamine B assay relative to control). Settings: read-out: GI.
Assay type: functional
In short: as §2
In the case of `COc1cc2nc(-c3ccc(C(F)(F)F)cc3)cc(OCCN3CCOCC3)c2cc1OC`, the inhibition of growth at 10 µM is reported as 13%.

Each compound was assayed on UACC-257 (assay: Growth inhibition of human UACC-257 cells at 10 uM incubated for 48 hrs by sulforhodamine B assay relative to control). Settings: read-out: GI.
Assay type: functional
In short: (§3)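 NCI one-dose screen across a 59-line panel. Cells were grown in RPMI 1640 with 5% FBS and 2 mM L-glutamine, plated and pre-incubated 24 h, then exposed to drug for 48 h at 37 °C, 5% CO2. Adherent cells were fixed with cold TCA (10% final), stained with 0.4% SRB in 1% acetic acid and read at 515 nm. Result is percent growth relative to no-drug control and time-zero cell count.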
`COc1cc2nc(-c3ccc(C(F)(F)F)cc3)cc(OCCN3CCOCC3)c2cc1OC` was tested, and the inhibition of growth at 10 µM was 13%.

The compounds below were run on UACC-62 (assay: Growth inhibition of human UACC-62 cells at 10 uM incubated for 48 hrs by sulforhodamine B assay relative to control). Settings: read-out: GI.
Assay type: functional
In short: as §3
Compound `COc1cc2nc(-c3ccc(C(F)(F)F)cc3)cc(OCCN3CCOCC3)c2cc1OC` has an inhibition of growth at 10 µM of 13%.

The compounds below were run on OVCAR-3 (assay: Growth inhibition of human OVCAR-3 cells at 10 uM incubated for 48 hrs by sulforhodamine B assay relative to control). Settings: read-out: GI.
Assay type: functional
In short: as §2
`COc1cc2nc(-c3ccc(C(F)(F)F)cc3)cc(OCCN3CCOCC3)c2cc1OC` gave an inhibition of growth at 10 µM of 13%.

These compounds were tested on OVCAR-4 (assay: Growth inhibition of human OVCAR-4 cells at 10 uM incubated for 48 hrs by sulforhodamine B assay relative to control). Settings: read-out: GI.
Assay type: functional
In short: as §2
With `COc1cc2nc(-c3ccc(C(F)(F)F)cc3)cc(OCCN3CCOCC3)c2cc1OC` the inhibition of growth at 10 µM was 13%.

What follows are compounds tested on OVCAR-5 (assay: Growth inhibition of human OVCAR-5 cells at 10 uM incubated for 48 hrs by sulforhodamine B assay relative to control). Settings: read-out: GI.
Assay type: functional
In short: as §2
`COc1cc2nc(-c3ccc(C(F)(F)F)cc3)cc(OCCN3CCOCC3)c2cc1OC` gave an inhibition of growth at 10 µM of 13%.

These compounds were tested on OVCAR-8 (assay: Growth inhibition of human OVCAR-8 cells at 10 uM incubated for 48 hrs by sulforhodamine B assay relative to control). Settings: read-out: GI.
Assay type: functional
In short: as §2
With `COc1cc2nc(-c3ccc(C(F)(F)F)cc3)cc(OCCN3CCOCC3)c2cc1OC` the inhibition of growth at 10 µM was 13%.

These compounds were tested on NCI/ADR-RES (assay: Growth inhibition of human NCI/ADR-RES cells at 10 uM incubated for 48 hrs by sulforhodamine B assay relative to control). Settings: read-out: GI.
Assay type: functional
In short: as §2
`COc1cc2nc(-c3ccc(C(F)(F)F)cc3)cc(OCCN3CCOCC3)c2cc1OC` gave an inhibition of growth at 10 µM of 13%.

The compounds below were run on SN12C (assay: Growth inhibition of human SN12C cells at 10 uM incubated for 48 hrs by sulforhodamine B assay relative to control). Settings: read-out: GI.
Assay type: functional
In short: as §2
Compound `COc1cc2nc(-c3ccc(C(F)(F)F)cc3)cc(OCCN3CCOCC3)c2cc1OC` has an inhibition of growth at 10 µM of 13%.

These compounds were tested on TK-10 (assay: Growth inhibition of human TK-10 cells at 10 uM incubated for 48 hrs by sulforhodamine B assay relative to control). Settings: read-out: GI.
Assay type: functional
In short: as §3
Compound `COc1cc2nc(-c3ccc(C(F)(F)F)cc3)cc(OCCN3CCOCC3)c2cc1OC` has an inhibition of growth at 10 µM of 13%.

Each compound was assayed on PC-3 (assay: Growth inhibition of human PC-3 cells at 10 uM incubated for 48 hrs by sulforhodamine B assay relative to control). Settings: read-out: GI.
Assay type: functional
In short: as §2
In the case of `COc1cc2nc(-c3ccc(C(F)(F)F)cc3)cc(OCCN3CCOCC3)c2cc1OC`, the inhibition of growth at 10 µM is reported as 13%.

These compounds were tested on Hs-578T (assay: Growth inhibition of human HS-578T cells at 10 uM incubated for 48 hrs by sulforhodamine B assay relative to control). Settings: read-out: GI.
Assay type: functional
In short: as §1
In the case of `COc1cc2nc(-c3ccc(C(F)(F)F)cc3)cc(OCCN3CCOCC3)c2cc1OC`, the inhibition of growth at 10 µM is reported as 13%.

Each compound was assayed on BT-549 (assay: Growth inhibition of human BT-549 cells at 10 uM incubated for 48 hrs by sulforhodamine B assay relative to control). Settings: read-out: GI.
Assay type: functional
In short: as §1
For `COc1cc2nc(-c3ccc(C(F)(F)F)cc3)cc(OCCN3CCOCC3)c2cc1OC`, the inhibition of growth at 10 µM was 13%.

These compounds were tested on T47D (assay: Growth inhibition of human T47D cells at 10 uM incubated for 48 hrs by sulforhodamine B assay relative to control). Settings: read-out: GI.
Assay type: functional
In short: as §3
Compound `COc1cc2nc(-c3ccc(C(F)(F)F)cc3)cc(OCCN3CCOCC3)c2cc1OC` has an inhibition of growth at 10 µM of 13%.

What follows are compounds tested on MDA-MB-468 (assay: Growth inhibition of human MDA-MB-468 cells at 10 uM incubated for 48 hrs by sulforhodamine B assay relative to control). Settings: read-out: GI.
Assay type: functional
In short: as §1
`COc1cc2nc(-c3ccc(C(F)(F)F)cc3)cc(OCCN3CCOCC3)c2cc1OC` was tested, and the inhibition of growth at 10 µM was 13%.
